# Tests used:
# [1] = test system: Pancreas; assay: Biodistribution in Sprague-Dawley rat pancreas at 300 uCi, iv after 15 mins; format: ADME, organism-based; details: in vivo, 0.25 h
# [2] = test system: Pancreas; assay: Biodistribution in Sprague-Dawley rat pancreas at 300 uCi, iv after 30 mins; format: ADME, organism-based; details: in vivo, 0.5 h
# [3] = test system: Pancreas; assay: Biodistribution in Sprague-Dawley rat pancreas at 300 uCi, iv after 60 mins; format: ADME, organism-based; details: in vivo, 1 h
# [4] = test system: Brain; assay: Biodistribution in Sprague-Dawley rat brain at 300 uCi, iv after 5 mins; format: ADME, organism-based; details: in vivo
# [5] = test system: Brain; assay: Biodistribution in Sprague-Dawley rat brain at 300 uCi, iv after 15 mins; format: ADME, organism-based; details: in vivo, 0.25 h
# [6] = test system: Brain; assay: Biodistribution in Sprague-Dawley rat brain at 300 uCi, iv after 30 mins; format: ADME, organism-based; details: in vivo, 0.5 h
# [7] = test system: Brain; assay: Biodistribution in Sprague-Dawley rat brain at 300 uCi, iv after 60 mins; format: ADME, organism-based; details: in vivo, 1 h
# [8] = test system: Bone; assay: Biodistribution in Sprague-Dawley rat bone at 300 uCi, iv after 5 mins; format: ADME, organism-based, Bone element; details: in vivo
# [9] = test system: Bone; assay: Biodistribution in Sprague-Dawley rat bone at 300 uCi, iv after 15 mins; format: ADME, organism-based, Bone element; details: in vivo, 0.25 h
# [10] = test system: Bone; assay: Biodistribution in Sprague-Dawley rat bone at 300 uCi, iv after 30 mins; format: ADME, organism-based, Bone element; details: in vivo, 0.5 h
# [11] = test system: Bone; assay: Biodistribution in Sprague-Dawley rat bone at 300 uCi, iv after 60 mins; format: ADME, organism-based, Bone element; details: in vivo, 1 h
# [12] = test system: Heart; assay: Biodistribution in Sprague-Dawley rat heart at 300 uCi, iv after 60 mins; format: ADME, organism-based; details: in vivo, 1 h
# [13] = test system: Lung; assay: Biodistribution in Sprague-Dawley rat lung at 300 uCi, iv after 5 mins; format: ADME, organism-based; details: in vivo
# [14] = Ratio of drug uptake in pons to caudate of anesthetized rhesus monkey at 15 to 20 mCi after 85 mins postinjection by microPET; format: ADME, organism-based, Macaca mulatta; details: in vivo
# Procedure, shortened: (§1)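 Anesthetized adult male rhesus monkeys scanned on a microPET P4 after 15–20 mCi of the 11C radioligand; emission collected continuously for 125 min, binned, time-activity curves from manually drawn anatomical ROIs; regional uptake divided by caudate uptake (caudate as NET-poor reference) at 85 min postinjection, at baseline.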
# [15] = Ratio of drug uptake in cerebellum to caudate of anesthetized rhesus monkey at 15 to 20 mCi after 85 mins postinjection by microPET; format: ADME, organism-based, Macaca mulatta; details: in vivo
# Procedure, shortened: (§2)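 Anesthetized adult male rhesus monkeys given 15–20 mCi of the ¹¹C tracer, alone or after desipramine (0.125 or 0.25 mg/kg) 40 min beforehand. MicroPET emission collected continuously for 125 min and binned. ROIs drawn manually on anatomical landmarks to give time-activity curves. Region-to-caudate uptake ratio taken at 85 min postinjection.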
# [16] = Ratio of drug uptake in pons to caudate of awaken rhesus monkey at 15 to 20 mCi after by PET method; format: ADME, Macaca mulatta; details: in vivo
# Procedure, shortened: (§3)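 Awake rhesus monkeys imaged on a high-resolution research tomograph (HRRT) for 120 min after radioligand injection; images coregistered with composite MRI to define regions; time-activity curves generated and highest ratio of regional uptake to caudate uptake taken.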
# [17] = Ratio of drug uptake in pons to caudate of anesthetized rhesus monkey at 15 to 20 mCi pretreated with 0.125 mg/kg desipramine by microPET; format: ADME, organism-based, Macaca mulatta; parameters: dose 0.125 mg/kg; details: in vivo
# Procedure, shortened: (§4)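 Anesthetized adult male rhesus monkeys imaged on a microPET P4 system after injection of 15–20 mCi of the 11C-labeled radioligand. Desipramine was given 40 min before radiotracer injection. Emission data were collected continuously for 125 min and binned. ROIs were drawn manually on anatomical landmarks in the reconstructed images. The ratio of region-of-interest to caudate uptake was taken from time-activity curves at 85 min postinjection.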
# [18] = Ratio of drug uptake in midbrain to caudate of awaken rhesus monkey at 15 to 20 mCi after by PET method; format: ADME, Macaca mulatta; details: in vivo; procedure, shortened: as §3
# [19] = Ratio of drug uptake in cerebellum to caudate of anesthetized rhesus monkey at 15 to 20 mCi pretreated with 0.125 mg/kg desipramine by microPET; format: ADME, organism-based, Macaca mulatta; parameters: dose 0.125 mg/kg; details: in vivo; procedure, shortened: as §4
# [20] = Ratio of drug uptake in cerebellum to caudate of awaken rhesus monkey at 15 to 20 mCi after by PET method; format: ADME, tissue-based, Macaca mulatta; details: in vivo
# Procedure, shortened: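 Awake rhesus monkeys imaged on a high-resolution research tomograph for 120 min after injection of the ¹¹C tracer. Images coregistered with composite MRI to define regions of interest. Highest cerebellum-to-caudate uptake ratio read from the time-activity curves.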
# [21] = Ratio of drug uptake in midbrain to caudate of anesthetized rhesus monkey at 15 to 20 mCi pretreated with 0.125 mg/kg desipramine by microPET; format: ADME, organism-based, Macaca mulatta; parameters: dose 0.125 mg/kg; details: in vivo; procedure, shortened: as §4
# [22] = Ratio of drug uptake in midbrain to caudate of anesthetized rhesus monkey at 15 to 20 mCi after 85 mins postinjection by microPET; format: ADME, organism-based, Macaca mulatta; details: in vivo; procedure, shortened: as §2
# [23] = Ratio of drug uptake in thalamus to caudate of anesthetized rhesus monkey at 15 to 20 mCi after 85 mins postinjection by microPET; format: ADME, organism-based, Macaca mulatta; details: in vivo; procedure, shortened: as §1
# [24] = Ratio of drug uptake in thalamus to caudate of anesthetized rhesus monkey at 15 to 20 mCi pretreated with 0.125 mg/kg desipramine by microPET; format: ADME, organism-based, Macaca mulatta; parameters: dose 0.125 mg/kg; details: in vivo; procedure, shortened: as §4
# [25] = Ratio of drug uptake in thalamus to caudate of awaken rhesus monkey at 15 to 20 mCi after by PET method; format: ADME, Macaca mulatta; details: in vivo; procedure, shortened: as §3
# [26] = test system: Blood; assay: Biodistribution in Sprague-Dawley rat blood at 300 uCi, iv after 5 mins; format: ADME, organism-based; details: in vivo
# [27] = test system: Blood; assay: Biodistribution in Sprague-Dawley rat blood at 300 uCi, iv after 15 mins; format: ADME, organism-based; details: in vivo, 0.25 h
# [28] = test system: Blood; assay: Biodistribution in Sprague-Dawley rat blood at 300 uCi, iv after 30 mins; format: ADME, organism-based; details: in vivo, 0.5 h
# [29] = test system: Blood; assay: Biodistribution in Sprague-Dawley rat blood at 300 uCi, iv after 60 mins; format: ADME, organism-based; details: in vivo, 1 h
# [30] = test system: Heart; assay: Biodistribution in Sprague-Dawley rat heart at 300 uCi, iv after 5 mins; format: ADME, organism-based; details: in vivo
# [31] = test system: Heart; assay: Biodistribution in Sprague-Dawley rat heart at 300 uCi, iv after 15 mins; format: ADME, organism-based; details: in vivo, 0.25 h
# [32] = test system: Heart; assay: Biodistribution in Sprague-Dawley rat heart at 300 uCi, iv after 30 mins; format: ADME, organism-based; details: in vivo, 0.5 h
# [33] = test system: Lung; assay: Biodistribution in Sprague-Dawley rat lung at 300 uCi, iv after 15 mins; format: ADME, organism-based; details: in vivo, 0.25 h
# [34] = test system: Lung; assay: Biodistribution in Sprague-Dawley rat lung at 300 uCi, iv after 30 mins; format: ADME, organism-based; details: in vivo, 0.5 h
# [35] = test system: Lung; assay: Biodistribution in Sprague-Dawley rat lung at 300 uCi, iv after 60 mins; format: ADME, organism-based; details: in vivo, 1 h
# [36] = test system: Kidney; assay: Biodistribution in Sprague-Dawley rat kidney at 300 uCi, iv after 5 mins; format: ADME, organism-based; details: in vivo
# [37] = test system: Kidney; assay: Biodistribution in Sprague-Dawley rat kidney at 300 uCi, iv after 15 mins; format: ADME, organism-based; details: in vivo, 0.25 h
# [38] = test system: Kidney; assay: Biodistribution in Sprague-Dawley rat kidney at 300 uCi, iv after 30 mins; format: ADME, organism-based; details: in vivo, 0.5 h
# [39] = test system: Kidney; assay: Biodistribution in Sprague-Dawley rat kidney at 300 uCi, iv after 60 mins; format: ADME, organism-based; details: in vivo, 1 h
# [40] = test system: Spleen; assay: Biodistribution in Sprague-Dawley rat spleen at 300 uCi, iv after 5 mins; format: ADME, organism-based; details: in vivo
# [41] = test system: Spleen; assay: Biodistribution in Sprague-Dawley rat spleen at 300 uCi, iv after 15 mins; format: ADME, organism-based; details: in vivo, 0.25 h
# [42] = test system: Spleen; assay: Biodistribution in Sprague-Dawley rat spleen at 300 uCi, iv after 30 mins; format: ADME, organism-based; details: in vivo, 0.5 h
# [43] = test system: Spleen; assay: Biodistribution in Sprague-Dawley rat spleen at 300 uCi, iv after 60 mins; format: ADME, organism-based; details: in vivo, 1 h
# [44] = test system: Liver; assay: Biodistribution in Sprague-Dawley rat liver at 300 uCi, iv after 5 mins; format: ADME, organism-based; details: in vivo
# [45] = test system: Liver; assay: Biodistribution in Sprague-Dawley rat liver at 300 uCi, iv after 15 mins; format: ADME, organism-based; details: in vivo, 0.25 h
# [46] = test system: Liver; assay: Biodistribution in Sprague-Dawley rat liver at 300 uCi, iv after 30 mins; format: ADME, organism-based; details: in vivo, 0.5 h
# [47] = test system: Liver; assay: Biodistribution in Sprague-Dawley rat liver at 300 uCi, iv after 60 mins; format: ADME, organism-based; details: in vivo, 1 h
# [48] = test system: Muscle tissue; assay: Biodistribution in Sprague-Dawley rat muscle at 300 uCi, iv after 5 mins; format: ADME, organism-based; details: in vivo
# [49] = test system: Muscle tissue; assay: Biodistribution in Sprague-Dawley rat muscle at 300 uCi, iv after 15 mins; format: ADME, organism-based; details: in vivo, 0.25 h
# [50] = test system: Muscle tissue; assay: Biodistribution in Sprague-Dawley rat muscle at 300 uCi, iv after 30 mins; format: ADME, organism-based; details: in vivo, 0.5 h
# [51] = test system: Muscle tissue; assay: Biodistribution in Sprague-Dawley rat muscle at 300 uCi, iv after 60 mins; format: ADME, organism-based; details: in vivo, 1 h
# [52] = Biodistribution in Sprague-Dawley rat testis at 300 uCi, iv after 5 mins; format: ADME, organism-based; details: in vivo
# [53] = Biodistribution in Sprague-Dawley rat testis at 300 uCi, iv after 15 mins; format: ADME, organism-based; details: in vivo, 0.25 h
# [54] = Biodistribution in Sprague-Dawley rat testis at 300 uCi, iv after 30 mins; format: ADME, organism-based; details: in vivo, 0.5 h
# [55] = Biodistribution in Sprague-Dawley rat testis at 300 uCi, iv after 60 mins; format: ADME, organism-based; details: in vivo, 1 h
# [56] = test system: Pancreas; assay: Biodistribution in Sprague-Dawley rat pancreas at 300 uCi, iv after 5 mins; format: ADME, organism-based; details: in vivo
smiles,measurement,setting,value
[11CH3]c1ccccc1O[C@@H](c1ccccc1)[C@@H]1CNCCO1,Drug uptake,[1],0.83
same,Drug uptake,[2],0.77 % ID/g
same,Drug uptake,[3],0.63 % ID/g
same,Drug uptake,[4],0.9 % ID/g
same,Drug uptake,[5],0.72 % ID/g
same,Drug uptake,[6],0.55 % ID/g
same,Drug uptake,[7],0.25 % ID/g
same,Drug uptake,[8],0.48 % ID/g
same,Drug uptake,[9],0.37 % ID/g
same,Drug uptake,[10],0.2 % ID/g
same,Drug uptake,[11],0.17 % ID/g
same,Drug uptake,[12],0.62 % ID/g
same,Drug uptake,[13],15.3 % ID/g
same,Ratio,[14],1.44
same,Ratio,[15],1.25
same,Ratio,[16],1.13
same,Ratio,[17],1.13
same,Ratio,[18],1.2
same,Ratio,[19],1.04
same,Ratio,[20],0.93
same,Ratio,[21],1.2
same,Ratio,[22],1.43
same,Ratio,[23],1.3
same,Ratio,[24],1.1
same,Ratio,[25],1.25
same,Drug uptake,[26],0.13 % ID/g
same,Drug uptake,[27],0.05 % ID/g
same,Drug uptake,[28],0.05 % ID/g
same,Drug uptake,[29],0.04 % ID/g
same,Drug uptake,[30],3.43 % ID/g
same,Drug uptake,[31],1.49 % ID/g
same,Drug uptake,[32],1.07 % ID/g
same,Drug uptake,[33],6.92 % ID/g
same,Drug uptake,[34],3.63 % ID/g
same,Drug uptake,[35],1.98 % ID/g
same,Drug uptake,[36],2.66 % ID/g
same,Drug uptake,[37],0.85 % ID/g
same,Drug uptake,[38],0.56 % ID/g
same,Drug uptake,[39],0.31 % ID/g
same,Drug uptake,[40],3.5 % ID/g
same,Drug uptake,[41],1.79 % ID/g
same,Drug uptake,[42],1.13 % ID/g
same,Drug uptake,[43],0.49 % ID/g
same,Drug uptake,[44],0.28 % ID/g
same,Drug uptake,[45],0.77 % ID/g
same,Drug uptake,[46],0.46 % ID/g
same,Drug uptake,[47],0.29 % ID/g
same,Drug uptake,[48],0.25 % ID/g
same,Drug uptake,[49],0.22 % ID/g
same,Drug uptake,[50],0.22 % ID/g
same,Drug uptake,[51],0.22 % ID/g
same,Drug uptake,[52],0.18 % ID/g
same,Drug uptake,[53],0.18 % ID/g
same,Drug uptake,[54],0.19 % ID/g
same,Drug uptake,[55],0.15 % ID/g
same,Drug uptake,[56],1.59 % ID/g
